CHOP UPR activ = activators of apoptotic arm of unfolded protein response (CHOP); CHO-CHOP luciferase reporter, UPR activation, luminescence; percent of tunicamycin response over DMSO baseline; activation, % at 10 µM; actives 0.34% (n = 330,000); AID 449763;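 active = at 10 µM dose, activation of 40% or more, normalized to positive control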
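assay system = CHO CHOP reporter cells | amount = 500 CHO-CHOP cells per well | buffer or medium = F12 with 10% FBS | incubation = 16-18 h cell attachment, then 6 h compound exposure, 37 °C | detection = luminescence read with Steady-Glo | read-out = percent activation relative to tunicamycin control | controls = tunicamycin high control, DMSO low control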
CHOP inhibitor = CHOP inhibition in unfolded protein response. actives 3.8% (n = 220,000). inhibition, % at 10 µM. AID 2732. CHO-K1 CHOP-promoter luciferase, tunicamycin-induced, 15-18 h;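 active = compounds that reduced the stress-induced luciferase reporter signal by more than about 70% of percent inhibition, limit read from the data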
NS3 helicase inh = inhibitors of Hepatitis C virus NS3 helicase | inhibition, % at 10.9 µM | NS3 helicase DNA unwinding, Cy5 molecular beacon fluorescence | actives 0.56% (n = 290,000);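 active = inhibition above the mean of all tested compounds plus 3 SD, set per campaign, cut at about 35% in these data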
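assay system = NS3 helicase fragment of HCV | buffer or medium = MOPS pH 6.5, MgCl2, DTT, Tween20, BSA | timing = 60 min unwinding reaction at 25 °C after ATP addition | signal = Cy5 beacon fluorescence read at start and 1 h | read-out basis = % inhibition of unwinding | control set = low DMSO, high thioflavine S at 110 µM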
M18AAP inhibitor = blocks P. falciparum M18 aspartyl aminopeptidase | recombinant PfM18AAP, H-Glu-NHMec fluorogenic cleavage | inhibition, % at 7.35 µM | actives 1.2% (n = 290,000) | AID 1822;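 active = inhibition above the campaign mean inhibition over all tested compounds plus 3 SD, cut at about 28% in these data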
p97 ATPase inh = human p97 ATPase inhibition; recombinant p97 ATPase, Kinase-Glo ATP luminescence, 3 h; inhibition, % at 8 µM; actives 0.42% (n = 220,000); AID 1481; in the data active = inhibition above about 15%
Target sequence (P55072 whole entry, looked up): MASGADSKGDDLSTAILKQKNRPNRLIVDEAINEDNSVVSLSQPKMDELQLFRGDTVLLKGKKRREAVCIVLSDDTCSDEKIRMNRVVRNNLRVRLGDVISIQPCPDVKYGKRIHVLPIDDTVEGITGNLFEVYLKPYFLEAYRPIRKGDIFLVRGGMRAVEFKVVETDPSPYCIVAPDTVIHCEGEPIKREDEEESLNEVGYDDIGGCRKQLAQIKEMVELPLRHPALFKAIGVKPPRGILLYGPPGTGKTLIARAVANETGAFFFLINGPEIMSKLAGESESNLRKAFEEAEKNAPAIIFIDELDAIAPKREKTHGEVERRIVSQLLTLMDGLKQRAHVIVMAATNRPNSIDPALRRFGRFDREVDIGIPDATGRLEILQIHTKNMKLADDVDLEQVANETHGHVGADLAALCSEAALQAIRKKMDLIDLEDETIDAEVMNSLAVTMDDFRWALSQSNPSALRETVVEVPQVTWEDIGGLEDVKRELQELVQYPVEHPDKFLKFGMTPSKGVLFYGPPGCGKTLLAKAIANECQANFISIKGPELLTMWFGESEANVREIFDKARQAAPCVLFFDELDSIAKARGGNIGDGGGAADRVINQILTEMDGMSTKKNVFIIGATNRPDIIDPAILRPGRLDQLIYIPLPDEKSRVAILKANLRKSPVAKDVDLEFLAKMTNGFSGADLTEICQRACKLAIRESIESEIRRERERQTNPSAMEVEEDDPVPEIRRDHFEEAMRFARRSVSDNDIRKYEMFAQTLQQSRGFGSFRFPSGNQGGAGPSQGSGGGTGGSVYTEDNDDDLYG
UPR XBP1 act = activators of adaptive arm of unfolded protein response (XBP1) | activation, % at 20 µM | AID 463104 | CHO-XBP1 luciferase reporter, IRE1-XBP1 UPR activation, luminescence; percent of tunicamycin response, DMSO as zero | actives 0.33% (n = 330,000);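 active = versus positive control, 20 µM dose yields 30% or more activation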
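Material: IRE1-XBP1 luciferase reporter CHO line / Quantity: one thousand reporter cells per well / Buffer or medium: F12 with 10% serum / Compound: 20 µM single concentration, DMSO 1% / Times: 6 h treatment, 37 °C / Detection: Steady-Glo luciferase glow luminescence, 10 min after reagent addition / Benchmarks: tunicamycin high, DMSO low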
XBP1 UPR conf = adaptive UPR (XBP1) activation, confirmed | activation, % at 20 µM | AID 485299 | actives 63% (n = 1,000) | shares compounds with UPR XBP1 act | CHO-XBP1 IRE1-XBP1 luciferase reporter, luminescence;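 active = reporter signal at least 30% of the positive control's activation in two or more of four replicate wells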
Each line names hits and unclear results; the compound was inactive in the other large screens (follow-up assays come after a bar, where shown). An excerpt weighted towards active compounds, which were near 4.5% of everything screened.

CN(C)S(=O)(=O)c1ccc(N2CCCC2)c(C(=O)Nc2nccs2)c1	UPR XBP1 act 60 (no result: CHOP inhibitor, NS3 helicase inh, M18AAP inhibitor, p97 ATPase inh) | XBP1 UPR conf 69
COc1ccc(NC(=O)N2CCCC(c3nc(-c4ccc(OC)cc4)no3)C2)cc1 (centres undefined)	none
O=C1COc2ccc(C(=O)COC(=O)Cc3c(F)cccc3Cl)cc2N1	none (no result: CHOP inhibitor, NS3 helicase inh, M18AAP inhibitor, p97 ATPase inh)
CC(C)(C)N1CC23CCC(C[C@@H]2C1=O)O3 (some centres undefined)	none (no result: CHOP inhibitor, NS3 helicase inh, M18AAP inhibitor, p97 ATPase inh)
Cc1ccc2c(n1)sc1c(-c3ccc(Br)cc3)c(C#N)c(N)nc12	CHOP inhibitor 82, UPR XBP1 act 61 | XBP1 UPR conf 43
Brc1ccccc1C1CC(c2ccccc2)=Nc2ccccc2N1 (centres undefined)	none
Cn1c(=O)[nH]c(=O)c2c1nc(N1CCc3ccccc3C1)n2CCSc1nc2ccccc2s1	UPR XBP1 act 34 | XBP1 UPR conf inactive
COc1ccc(/C=C2\SC(=O)N(CC(=O)NNC(=O)c3ccccc3O)C2=O)cc1OC	none
CN1CCN(C(=O)c2ccc(-n3cccn3)nc2)CC1	none
CCc1cc2cc3c(cc2nc1SCC(=O)Nc1nccs1)OCO3	UPR XBP1 act 57 | XBP1 UPR conf inactive
COc1cc(OC)c(OC)cc1CNC(=O)c1cccc(S(=O)(=O)N2CCc3ccccc3C2)c1	none (no result: CHOP inhibitor, NS3 helicase inh, M18AAP inhibitor, p97 ATPase inh)
COc1cccc(/C=C2\N=C(SC)SC2=O)c1OC	none
O=[N+]([O-])c1ccc(N/N=C/c2cn(-c3ccccc3)nc2-c2ccccc2)cc1	none
N=c1c2c(n(Cc3ccc(F)cc3)c3c1CCC3)CCC2	UPR XBP1 act 149 | XBP1 UPR conf inactive
Nc1nc(NCC2CCCO2)nc(Nc2cccc(Cl)c2)c1[N+](=O)[O-] (centres undefined)	UPR XBP1 act 36 | XBP1 UPR conf inactive
O=C(NC1CCCCC1)c1ccc2c(c1)OCO2	none (no result: CHOP inhibitor, p97 ATPase inh)
CCOC(=O)c1cc(-c2ccccc2)sc1NC(=O)c1ccc(OC)cc1	UPR XBP1 act 151 | XBP1 UPR conf 118
CCCCOc1ccccc1NC(=O)Cn1c(-c2nonc2N)nc2ccccc21	UPR XBP1 act 101 (no result: CHOP inhibitor) | XBP1 UPR conf 82
CCCCCOCC(O)CCC(=O)NN (centres undefined)	UPR XBP1 act 34 | XBP1 UPR conf inactive
COc1ccc(S(=O)(=O)NCC(c2cccnc2)N2CCN(Cc3ccccc3)CC2)cc1C (centres undefined)	none (no result: CHOP inhibitor, p97 ATPase inh)
COc1ccc(C(C(=O)NC2CCCC2)N(C(=O)c2snc(-c3ccc(F)cc3)c2N)c2ccccc2)cc1 (centres undefined)	UPR XBP1 act 32 | XBP1 UPR conf inactive
COc1ccc(C(=O)O/N=C/c2c(C(F)(F)F)nn(C)c2SCc2ccccc2Cl)cc1	UPR XBP1 act 62 | XBP1 UPR conf 83
COc1ccc(NC(=O)c2ccccc2NC(=O)CSc2ccc(Cl)cc2)cc1	UPR XBP1 act 35 | XBP1 UPR conf inactive
CC1(C)Cc2c(c(N3CCOCC3)nc3sc4c(NCC5CCCO5)nnnc4c23)CS1 (centres undefined)	UPR XBP1 act 33 | XBP1 UPR conf inactive
COC(=O)c1sc(-c2ccccc2)cc1NC(=O)c1ccc(F)cc1	UPR XBP1 act 61 | XBP1 UPR conf inactive
COc1ccc(-c2coc3cc4oc(=O)cc(-c5ccccc5)c4cc23)cc1F	UPR XBP1 act 41 | XBP1 UPR conf 125
COc1ccc(C(C(=O)NC2CCCC2)N(C(=O)c2snc(-c3ccc(F)cc3)c2N)c2cccc(F)c2)cc1 (centres undefined)	UPR XBP1 act 37 | XBP1 UPR conf inactive
CC(C)CC(=O)N1CCN(C(=O)c2ccc(F)cc2)CC1	none (no result: CHOP inhibitor, p97 ATPase inh)
Cc1cc(C)nc(N2CCC(C(=O)N3CCN(c4cc(Cl)ccc4C)CC3)CC2)n1	none
O=C(Nc1nnc(-c2ccccc2)o1)c1cc(Cl)sc1Cl	none
Cc1ccccc1OCc1nc(-c2ccc(NC(=O)c3ccc4c(c3)OCO4)cc2)no1	CHOP inhibitor 74, UPR XBP1 act 69 | XBP1 UPR conf 44
